For orientation: EC50 means the concentration at which the effect is half-maximal.

Where two headings read alike, the source gives them in different places.

Results on 7 molecules are retold here after PMC5801006 (European journal of medicinal chemistry, 2017).

The subject of one series is Panc02. Kind of series: MTT viability, 48 h. The series is classed as cell-based, mouse. The settings on record: read-out: Activity, EC50 Panc02.
A further series concerns KP02. Kind of series: MTT viability, 48 h. The series is classed as cell-based, mouse. The settings on record: read-out: Activity, EC50 KP02.
For the next series, the system named is KCKO. The experiment in a line: MTT viability, 48 h. The class given is cell-based, mouse. Conditions: read-out: Activity, EC50 KCKO.
The subject of another series is BxPC3. The experiment in a line: MTT viability, 48 h. The class given is cell-based, human. The settings on record: read-out: Activity, EC50 BxPC3.
The test system of another series is AsPC1. The experiment in a line: MTT viability, 48 h. The class given is cell-based, human. Conditions: read-out: Activity, EC50 AsPC1.
For another series, the target named is P-gp (Homo sapiens, UniProt P08183). The experiment in a line: Calcein-AM assay in MDCK-MDR1 cells. The series is classed as cell-based. Conditions: n.a. = not active, mean of n ≥ 3 ± SEM.
P-gp, sequence (P08183 whole entry): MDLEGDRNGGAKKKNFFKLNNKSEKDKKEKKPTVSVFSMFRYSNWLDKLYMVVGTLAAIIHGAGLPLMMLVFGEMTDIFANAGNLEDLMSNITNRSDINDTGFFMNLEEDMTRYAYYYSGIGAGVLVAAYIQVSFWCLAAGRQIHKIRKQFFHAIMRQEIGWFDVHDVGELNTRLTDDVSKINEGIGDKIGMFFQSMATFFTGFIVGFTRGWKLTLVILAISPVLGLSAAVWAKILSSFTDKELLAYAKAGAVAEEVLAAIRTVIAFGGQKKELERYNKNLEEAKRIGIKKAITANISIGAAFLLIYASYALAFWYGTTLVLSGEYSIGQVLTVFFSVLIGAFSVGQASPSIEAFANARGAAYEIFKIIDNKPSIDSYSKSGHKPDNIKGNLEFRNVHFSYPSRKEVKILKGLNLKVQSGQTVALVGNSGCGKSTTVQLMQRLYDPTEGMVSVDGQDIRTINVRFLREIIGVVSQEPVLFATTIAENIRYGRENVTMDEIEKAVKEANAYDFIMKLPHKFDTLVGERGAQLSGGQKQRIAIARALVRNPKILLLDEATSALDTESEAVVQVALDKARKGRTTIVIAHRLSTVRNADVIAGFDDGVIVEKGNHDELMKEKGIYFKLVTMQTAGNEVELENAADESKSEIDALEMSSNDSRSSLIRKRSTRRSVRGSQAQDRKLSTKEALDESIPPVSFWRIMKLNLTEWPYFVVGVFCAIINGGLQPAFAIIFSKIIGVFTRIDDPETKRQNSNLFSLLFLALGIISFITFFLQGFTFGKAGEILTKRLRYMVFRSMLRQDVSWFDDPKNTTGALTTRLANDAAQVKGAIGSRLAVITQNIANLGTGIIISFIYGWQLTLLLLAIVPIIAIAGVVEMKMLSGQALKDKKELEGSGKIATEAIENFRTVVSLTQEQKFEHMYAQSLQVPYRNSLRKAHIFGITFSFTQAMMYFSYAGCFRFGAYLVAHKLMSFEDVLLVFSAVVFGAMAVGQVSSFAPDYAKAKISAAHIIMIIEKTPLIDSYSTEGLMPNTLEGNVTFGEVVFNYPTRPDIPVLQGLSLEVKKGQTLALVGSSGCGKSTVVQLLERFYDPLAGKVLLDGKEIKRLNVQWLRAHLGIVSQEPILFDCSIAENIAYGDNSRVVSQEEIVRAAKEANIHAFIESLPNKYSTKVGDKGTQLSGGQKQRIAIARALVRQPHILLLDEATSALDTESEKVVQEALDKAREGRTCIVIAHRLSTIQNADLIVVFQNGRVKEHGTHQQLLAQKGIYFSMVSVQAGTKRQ
For a further series, the system named is MIAPaCa-2. Kind of series: MTT viability, 48 h. The class given is cell-based, human. The settings on record: read-out: Activity, EC50 MIAPaCa-2, 48 hr treatment.
The subject of another series is Panc-1. Kind of series: MTT viability, 48 h. The class given is cell-based, human. Conditions: read-out: Activity, EC50 Panc-1.
The next series relates to KP02 tumor cells. The experiment in a line: ROS involvement: MTT viability with antioxidants α-tocopherol or NAC. Conditions: KP02, 4 μM compound 48 h; for Rescue of cell death by NAC: 100 μM NAC; for Rescue of cell death by α-tocopherol: 100 μM α-tocopherol 1 hour prior. The series is classed as cell-based, mouse.
The test system of the next series is caspase-3 in KP02 cells. Kind of series: Caspase-3 activation. The class given is cell-based, mouse. The settings on record: KP02, 25 μM, 5 hours, relative to vehicle. In a few lines:
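KP02 cells (DMEM/Ham's F-12 1:1, 10% FBS, 37 °C, 5% CO2) seeded at 1 × 10^4/well 24 h before treatment. Exposed to 25 μM test compound for 5 h, with or without α-tocopherol (100 μM) or Z-DEVD-FMK (1 μM). Caspase-Glo reagent with luminogenic caspase substrate added, shaken 30 s, then 90 min at room temperature. Luminescence read relative to DMSO-treated cells. Triplicates; n ≥ 3 independent experiments, mean ± SEM.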

Another series relates to KP02 tumors. The experiment in a line: In vivo tumor growth, subcutaneous KP02 tumors in C57BL/6 mice.
Series [1] is classed as in vivo. Conditions: for PCV: 7 at 750nmol/100μL, 1 and 2 at 1500nmol/100 μL, 2 weeks, n = 3, control 47.5 ± 3; for Necropsy/histology findings (pulmonary metastases, nephropathy) / Mouse weight at necropsy: after 2 weeks daily i.p. treatment; for Mouse weight at necropsy: vehicle 19.5± 0.5; for Treatment-related deaths: 750 nmol/100μL i.p. daily for two weeks.
The next series deals with σ1 receptor (Homo sapiens, UniProt Q99720). The experiment in a line: σ1 binding by flow cytometry in MCF7σ1 cells. Conditions: displacement of σ1 fluorescent compound, 0.1 nmol/L-10 μM. The procedure, abridged: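 MCF7 cells engineered for σ1 (DMEM, 10% FBS) incubated with test compound at 0.1, 1, 10, 100 nmol/L, 1 and 10 μM. Then 100 nmol/L σ1 fluorescent probe added for 75 min at 37 °C, with F390 (10 μM) co-incubated to mask σ2. Cells washed twice with PBS, detached (10 min, 37 °C), pelleted and resuspended in PBS. Fluorescence read by flow cytometry through a 530 nm band-pass filter, 50,000 events per sample.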
σ1 receptor, sequence (Q99720 whole entry): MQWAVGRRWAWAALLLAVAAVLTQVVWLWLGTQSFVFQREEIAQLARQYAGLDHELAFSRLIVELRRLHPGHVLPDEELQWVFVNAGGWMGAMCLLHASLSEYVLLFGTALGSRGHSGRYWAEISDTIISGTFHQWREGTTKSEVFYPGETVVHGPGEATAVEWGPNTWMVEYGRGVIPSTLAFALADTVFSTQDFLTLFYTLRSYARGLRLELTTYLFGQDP
(A flow cytometer gives signals particle by particle.)

For series [2], the system named is pancreatic cancer cell lines. The experiment in a line: MTT viability, summary over the panel of pancreatic cancer cell lines. Conditions: 48 h, read-out: Cytotoxic EC50 values in most of the cell lines studied.
Series [3] relates to mitochondrial superoxide in KP02 cells. The experiment in a line: Mitochondrial superoxide detection. The series is classed as cell-based, mouse. Conditions: KP02, 50 μM, 2 hours, MitoSOX Red. In a few lines:
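KP02 cells seeded in 12-well plates 24 h ahead, then exposed to 50 μM test compound for 2 h at 37 °C, with or without α-tocopherol. Stained with MitoSOX Red (5 μM); after 2 h, washed with PBS, harvested with trypsin/EDTA and washed again. Oxidised dye (emission ~580 nm) read by flow cytometry in FL3 as mean fluorescence intensity. Triplicates.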

The test system of series [4] is pancreatic cancer cell lines.
[5] abbreviates: 750 nmol/100μL vehicle i.p. daily for two weeks, vehicle mean 596 mm^3.
Where [6] appears, read: 1500 nmol/100μL vehicle i.p. daily for two weeks, vehicle mean 592 mm^3.

With `CCCCN1CCc2cc(OC)c(OC)cc2C1` [Compound 10, N-Butyl-6,7-dimethoxy-1,2,3,4-tetrahydroisoquinoline], the half-maximal effective concentration (EC50) with Panc02 (Mus musculus, Panc02, 48 h) is above 100 µM; in the series on KP02 (Mus musculus, 48 h), above 100 µM; in the series on KCKO (Mus musculus, 48 h), above 100 µM; with BxPC3 (Homo sapiens, BXPC-3, 48 h), above 100 µM; in the series with AsPC1 (Homo sapiens, ASPC1, 48 h) it was above 100 µM.
Consider `NC(=S)N/N=C1\C(=O)Nc2ccccc21` [Compound 8, (Z)-2-(2-Oxoindolin-3-ylidene)hydrazinecarbothioamide], for which the “P-gp EC50” value at P-gp is “completely abolished the interaction with the P-gp”. The EC50 was above 100 µM in the series on Panc02 (Mus musculus, Panc02, 48 h); above 100 µM with KP02 (Mus musculus, 48 h); above 100 µM in the series on KCKO (Mus musculus, 48 h); above 100 µM in the series with BxPC3 (Homo sapiens, BXPC-3, 48 h); above 100 µM with AsPC1 (Homo sapiens, ASPC1, 48 h).
In the case of `CN(C)C(=S)N/N=C1\C(=O)Nc2ccccc21` [Compound 7, (Z)-N,N-Dimethyl-2-(2-oxoindolin-3-ylidene)hydrazinecarbothioamide], on P-gp, the “P-gp EC50” value is “completely abolished the interaction with the P-gp”. The EC50 with Panc02 (Mus musculus, Panc02, 48 h) stood at 1.21 ± 0.1 µM; with KP02 (Mus musculus, 48 h), 2.83 ± 0.6 µM; with KCKO (Mus musculus, 48 h), 3.14 ± 0.4 µM; with MIAPaCa-2, 18.3 ± 2.1 µM; with BxPC3 (Homo sapiens, BXPC-3, 48 h), 2.52 ± 0.5 µM; in the series with AsPC1 (Homo sapiens, ASPC1, 48 h) it was 2.17 ± 0.3 µM. The EC50 is above 100 µM in the series on Panc-1 (Homo sapiens, PANC-1, 48 h) and 1.21 to 3.14 µM in [2]. Also, the “Rescue of cell death by NAC” value in the series on KP02 tumor cells was “even higher levels of cell death”. Besides, the “Rescue of cell death by α-tocopherol” value with KP02 tumor cells was “no cells were rescued”. Besides, in the series with caspase-3 in KP02 cells, the “Increase of caspase-3 activity” value is on record as “did not activate the caspase-3 at all”. Also, the “Mean tumor volume after conclusion of treatment” value (shortened to “Mean tumor volume”) with KP02 tumors (setting [5]) is listed as 328 mm^3. The molecule further yielded a PCV in series [1] of 42.65 ± 2.85%. Also, the “Necropsy/histology findings (pulmonary metastases, nephropathy)” value (shortened to “Necropsy/histology findings”) in series [1] is “foci of pulmonary metastases of the implanted tumor and a mild chronic progressive nephropathy”. Moreover, the “Mouse weight at necropsy” value in [1] was found to be 19.5 ± 0.5 grams. For the same molecule, at σ1 receptor, the “Interaction with the σ1 receptor” value is listed as “ruled out”.
For the molecule `CCCCN1CCN(C2CCCCC2)CC1` [Compound 11, 1-Butyl-4-cyclohexyl-piperazine], on P-gp, the “P-gp EC50” value was “complete loss of interaction with P-gp”. The EC50 in the series on Panc02 (Mus musculus, Panc02, 48 h) was above 100 µM; in the series with KP02 (Mus musculus, 48 h), above 100 µM; in the series with KCKO (Mus musculus, 48 h), above 100 µM; in the series with BxPC3 (Homo sapiens, BXPC-3, 48 h) it was above 100 µM; with AsPC1 (Homo sapiens, ASPC1, 48 h), above 100 µM.
For the molecule `COc1cc2c(cc1OC)C(=O)N(CCCCN1C(=O)/C(=N\NC(=S)N(C)C)c3ccccc31)CC2` [Compound 9, (Z)-2-(1-(4-(6,7-Dimethoxy-1-oxo-3,4-dihydroisoquinolin-2(1H)-yl)butyl)-2-oxoindolin-3-ylidene)-N,N-dimethylhydrazinecarbothioamide], the EC50 with Panc02 (Mus musculus, Panc02, 48 h) was 2.18 ± 0.3 µM; in the series on KP02 (Mus musculus, 48 h), 5.62 ± 1.1 µM; in the series on KCKO (Mus musculus, 48 h), 4.51 ± 0.8 µM; with BxPC3 (Homo sapiens, BXPC-3, 48 h) it was 5.93 ± 0.7 µM; in the series on AsPC1 (Homo sapiens, ASPC1, 48 h), 5.74 ± 0.5 µM. In addition, in the series on KP02 tumor cells, the “Rescue of cell death by NAC” value was “even higher levels of cell death”. Moreover, the “Rescue of cell death by α-tocopherol” value with KP02 tumor cells is “rescued the pancreatic cancer cells”. Also, the “Increase of caspase-3 activity” value in the series on caspase-3 in KP02 cells is given as “did not activate the caspase-3 at all”.
As for “(Z)-2-[1-[4-(4-Cyclohexylpiperazin-1-yl)butyl]-2-oxoindolin-3-ylidene]-N,N-dimethylhydrazinecarbothioamide [Compound 2]”, the EC50 in the series on Panc02 (48 hr treatment, MTT) came to 1.17 ± 0.4 µM; in the series with KP02 (48 hr treatment, MTT), 7.32 ± 0.8 µM; in the series on KCKO (48 hr treatment, MTT), 6.18 ± 0.3 µM; in the series with MIAPaCa-2, 10.8 ± 1.3 µM; in the series with BxPC3 (48 hr treatment, MTT), 6.15 ± 0.6 µM; with AsPC1 (48 hr treatment, MTT) it was 3.86 ± 0.2 µM. For the same molecule, the EC50 was 8.73 ± 0.8 µM in the series with Panc-1 (48 hr treatment, MTT) and 1.17 to 14.7 µM in [4]. For the same molecule, in the series with KP02 tumor cells, the “Rescue of cell death by α-tocopherol” value is reported as “rescued the pancreatic cancer cells”. For the same molecule, the “Increase of caspase-3 activity” value in the series on caspase-3 in KP02 cells worked out at 6 fold. In series [3], the “Mitochondrial superoxide production, increase of mean fluorescence intensity” value came out at 20 fold. Further, the “Mean tumor volume” value in the series with KP02 tumors (setting [5]) is recorded as “statistically similar to vehicle”; in the series on KP02 tumors (setting [6]), 196 mm^3. For the same molecule, the Treatment-related deaths result in series [1] is reported as “without experiencing any treatment-related deaths”. In addition, in [1], the PCV was 51 ± 3.8%. The “Necropsy/histology findings” value in series [1] is on record as “not noticed”. The “Mouse weight at necropsy” value in series [1] is 19 ± 1 grams. Further, the “Interaction with the σ1 receptor” value at σ1 receptor is given as “ruled out”.
For the molecule “(Z)-2-(1-(4-(6,7-Dimethoxy-3,4-dihydroisoquinolin-2(1H)-yl)butyl)-2-oxoindolin-3-ylidene)-N,N-dimethylhydrazinecarbothioamide [Compound 1]”, the EC50 in the series on Panc02 (48 hr treatment, MTT) was 1.33 ± 0.2 µM; in the series with KP02 (48 hr treatment, MTT) it was 6.92 ± 0.9 µM; with KCKO (48 hr treatment, MTT), 6.49 ± 1 µM; with MIAPaCa-2, 14.6 ± 2.2 µM; in the series on BxPC3 (48 hr treatment, MTT) it was 2.34 ± 0.8 µM; with AsPC1 (48 hr treatment, MTT) it was 2.01 ± 0.6 µM. Further, the EC50 in the series with Panc-1 (48 hr treatment, MTT) is 14.6 ± 2.1 µM; in series [4], 1.17 to 14.7 µM. Further, the “Rescue of cell death by α-tocopherol” value in the series with KP02 tumor cells is recorded as “rescued the pancreatic cancer cells”. Further, in the series with caspase-3 in KP02 cells, the “Increase of caspase-3 activity” value was “did not activate the caspase-3 at all”. The “Mitochondrial superoxide production, increase of mean fluorescence intensity” value in [3] turned out to be 6 fold. Further, the “Mean tumor volume” value in the series with KP02 tumors (setting [5]) was “statistically similar to vehicle”; in the series on KP02 tumors (setting [6]), 205 mm^3. Besides, in series [1], the Treatment-related deaths result is “without experiencing any treatment-related deaths”. In addition, the PCV in series [1] is 45.45 ± 4.15%. In addition, in [1], the “Necropsy/histology findings” value is reported as “not noticed”. Moreover, the “Mouse weight at necropsy” value in series [1] is on record as 17.5 ± 0.5 grams. On σ1 receptor, the “Interaction with the σ1 receptor” value is reported as “ruled out”.
